Screening results from PubChem BioAssay.
Mot1-301 SUMO – blocks SUMOylation pathway, rescuing yeast Mot1-301 growth. S. cerevisiae Mot1-301 growth rescue, ATP luminescence, 38.5C; percent above DMSO median, 100 means doubled. growth rescue, % at 18.8 µM. hit rate 1% among 320,000;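 active means every valid replicate shows activation above 250% relative to neutral control wells; inactive means the rest, any valid replicate at or below 250%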;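 further: OY570 slx delta 5 strain wells were the positive control but not used for scaling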
JMJD2C inh – blocks human GASC-1 demethylase activity; hit rate 0.069% among 330,000; GST-JMJD2C(1-420) H3K9me3 demethylation, DELFIA europium; Q9H3R0; inhibition, % at 2.35 µM;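 active means more than half of a compound's replicate wells show inhibition beyond 50%, single wells judged on their own value; inconclusive means some, but no more than half, of replicates pass 50% inhibition; inactive means no replicate passes 50% inhibition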;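 further: signal counts dimethyl H3K9 product captured on neutravidin plate; 0% = median of DMSO wells and 100% = 0.3 times that DMSO median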
Target sequence (Q9H3R0 1-420 limits assumed): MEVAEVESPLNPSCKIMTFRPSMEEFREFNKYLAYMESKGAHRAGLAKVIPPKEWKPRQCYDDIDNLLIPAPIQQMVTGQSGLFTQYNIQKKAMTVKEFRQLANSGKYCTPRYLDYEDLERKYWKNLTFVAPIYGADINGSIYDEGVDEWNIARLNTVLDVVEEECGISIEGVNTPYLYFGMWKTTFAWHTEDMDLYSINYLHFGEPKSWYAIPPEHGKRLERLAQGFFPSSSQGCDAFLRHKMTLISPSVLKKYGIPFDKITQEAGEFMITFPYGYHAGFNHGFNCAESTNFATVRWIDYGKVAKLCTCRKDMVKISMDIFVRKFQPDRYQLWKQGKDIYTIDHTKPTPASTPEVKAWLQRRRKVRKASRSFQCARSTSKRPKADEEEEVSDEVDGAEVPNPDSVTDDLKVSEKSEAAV
HIF activator – HIF pathway transcriptional activation. U2OS HRE-luciferase reporter, luminescence; normalized: DMSO 0%, desferrioxamine 100%. activation, % at 7.5 µM (by protocol). hit rate 0.32% among 300,000;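 active means mean activation of at least 10% of the iron chelator positive control signal, with at least half of replicates also reaching 10%; inconclusive means mean and replicate majority disagree about reaching 10%; inactive means mean and most replicates under 10%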
T cell modulator – T cell immune modulators affecting CD8 T cell-vesicle binding. 2C CD8+ T cell-vesicle binding, flow cytometry; hits give low values. response (vesicle binding), % at 7 µM. hit rate 0.068% among 330,000. AID 2052;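 active means response, share of CD8 T cells binding vesicles, and their 90th percentile fluorescence all below set limits, cut at about 80% in these data, passing the limit was not always enough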;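 further: values below 100% mean blocked vesicle binding to the CD8+ T cells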
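Read-out – percent CD8+ FL2 mean versus row control · System – murine 2C transgenic CD8+ T lymphocytes · Times – 1.5 h cell–vesicle binding at 37 °C, then 20 min icy labelling · Control set – naked vesicles low, QL9 vesicles with vehicle high · Detection – cytometric PE anti-B7-1 and Alexa647 anti-CD8 signals after 1% paraformaldehyde fixation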
Mot1 SUMO dose – inhibits SUMO pathway, affecting Mot1-301 yeast growth | AID 493004 | shares compounds with Mot1-301 SUMO | growth activity, percent, % at 42 µM | S. cerevisiae Mot1-301 galactose growth, ATP luminescence, 24 h; -100 = growth of slx-deleted rescue strain | 2,300 tested, under 10 active;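 active means Signal drops as the depositor expects, and the fitted half-maximal dose is no more than ten times the top valid tested dose; inconclusive means Poor fit, or a flat curve whose signal drops by 30% to 70%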;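 further: more negative values mean stronger growth rescue toward the control strain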
* hit, by the source's call; i = inactive; ? = inconclusive; . = no result given; + = active, no number. Sampled rows, rich in hits. Any-hit rate of the full collection: about 1.4%.

SMILES	Mot1-301 SUMO	JMJD2C inh	HIF activator	T cell modulator	Mot1 SUMO dose
CN(C(=O)COC(=O)c1cc2ccccc2cc1O)c1c(N)n(Cc2ccccc2)c(=O)[nH]c1=O	427*	5	0	261	0
O=C(c1cc[n+]([O-])cc1)N1CCCC(N2CCN(c3cccc(C(F)(F)F)c3)CC2)C1 (centres undefined)	20	11	0	254	.
Cc1ccc(S(=O)(=O)N(C)C)cc1NC(=O)c1c(-c2c(F)cccc2Cl)noc1C	-12	2	0	379	.
COc1ccc(CN2CCN(C(=O)c3cc(-c4cccnc4)nc4ccc(Cl)cc34)CC2)c(OC)c1OC	510*	4	-1	236	0
COc1ccc(-c2nnc(SCC(=O)NC(=O)Cc3ccccc3)n2C)cc1	3	1	.	159	.
COc1ccc(C(=O)c2ccc(-c3ccc(OC)cc3)nc2)cc1	.	4	0	.	.
Cc1ccnc(NS(=O)(=O)c2ccc(NC(=O)CCc3ccccc3)cc2)n1	-11	1	-1	471	.
Nc1nc(-c2ccccn2)nc(N)c1Cc1ccccc1F	-1	15	4	325	.
c1ccc2cc(C3CCCCC3)ncc2c1	738*	3	.	164	0
O=C(Nc1ccccc1C(=O)O)/C(=C/c1ccc(Cl)cc1Cl)NC(=O)c1ccco1	420	5	0	422	.
COc1ccccc1CNC(=O)CCC(=O)Nc1nnc(C)s1	-8	-18	0	277	.
CC(C)c1ccc(CN2C(=O)NC3(CCCCCC3)C2=O)cc1	22	-2	0	313	.
O=C(NCCc1c[nH]c2ccccc12)c1cc(S(=O)(=O)N2CCCCC2)ccc1N1CCOCC1	449*	-5	0	451	0
N#CC(C#N)=C1C=CC=CN1/C(=C\c1ccco1)C(=O)c1ccccc1	17	6	.	172	.
CCOCCCNC(=O)C(c1ccc(OC)cc1)N(Cc1ccc2c(c1)OCO2)C(=O)CNC(C)=O (centres undefined)	442*	13	-7	172	1
Cc1ccccc1-c1nnc(CN2CCC(C)CC2)o1	403*	3	2	138	0
O=C(c1cc(-c2ccc(Cl)cc2)n(-c2ccc(Cl)cc2)n1)N1CCOCC1	399*	32	0	346	0
CCCCCOC(=O)C1=C(C)N(C)C(=O)NC1c1cc(Br)c(O)c(OC)c1 (centres undefined)	879*	3	0	162	0
Cc1ccc(C)n1-c1ccc(N(C)C)cc1	+	3	0	374	0
COc1ccc(OC)c(S(=O)(=O)Nc2cc3c4c(c2)C(C)C(=O)N4CCC3)c1 (centres undefined)	-14	0	2	293	.
CC(C)c1ccc(C2C(C(=O)c3ccco3)=C(O)C(=O)N2CCN2CCOCC2)cc1 (centres undefined)	+	-1	0	259	0
O=C(CCN1C(=O)S/C(=C/c2ccccc2)C1=O)Nc1ccc(O)c(C(=O)O)c1	435*	2	0	438	0
CC(C)(C)NS(=O)(=O)c1ccc(-c2csnn2)s1	5	5	0	453	.
Cc1ccc(C(C(=O)NC2CCCCC2)N(CCC(C)C)C(=O)CNC(=O)c2ccco2)o1 (centres undefined)	+	-19	0	434	-1
COc1ccc(CN(C)CC(=O)Nc2ccc(N3CCOCC3)cc2)cc1OC	-6	-13	-1	446	.
SMILES	Mot1-301 SUMO	JMJD2C inh	HIF activator	T cell modulator	Mot1 SUMO dose
O=C(N/N=C/c1ccccc1)c1ccc(CN2C(=O)c3cccc4cccc2c34)cc1	2	8	0	788	.
Clc1ccc(CNC2CCCC2)c(Cl)c1	-7	-2	0	623	.
COC(=O)C1=C(C)N(CCc2ccc(OC)cc2)C(=O)C1	439	17	0	232	.
O=C(O)c1ccc(Cl)c(NCc2cccs2)c1	560*	-2	-1	188	0
CCOC(=O)N1CCN(Cc2nc(CC3CC3)no2)CC1	1	-12	0	319	.
O=C(Nc1ccccc1N1CCOCC1)c1cc(Br)c(Br)s1	760*	-6	0	283	-1
CCOc1ccc(CCNC(=O)COC(=O)CSc2ccccc2C)cc1OCC	10	-1	-1	203	.
O=C(COC(=O)/C=C/c1ccc(F)cc1)NC1CCCCCC1	-5	-2	.	436	.
CCOC(=O)C(O)(NC(=O)c1cccnc1)C(F)(F)F (centres undefined)	-5	-1	.	i	.
CC1(C)NC(=O)N(CCCOc2ccccc2Br)C1=O	+	165	2	279	0
COc1ccccc1CNC(=O)[C@H](NC(=O)C1CCN(C(=O)[C@@H](N)CCSC)CC1)C(C)C	-16	-7	0	432	.
CCOC(=O)c1cnc2c(C)c(Cl)ccc2c1NCCCN1CCOCC1	-6	-5	2	242	.
CCOC(=O)c1cnc2c(C)c(Cl)ccc2c1N1CCOCC1	828*	-4	0	250	1
CCN(CC)C1CCN(C(=O)c2cc(COc3ccc(-n4cncn4)cc3)on2)C1 (centres undefined)	512*	0	0	407	0
COc1ccc(Nc2oc(-c3cccs3)nc2C#N)cc1	918*	-25	6	344	-1
CCCN1C(=O)/C(=N\OCC(=O)NCC(F)(F)F)c2ccccc21	-5	-3	0	251	.
O=C(Cn1c(CO)nc2ccccc21)NCc1ccc2c(c1)OCO2	-9	-2	0	340	.
Cn1c(=O)c2c(ncn2CC(=O)N2CCCCCC2)n(C)c1=O	+	-2	-1	323	0
CCOC(=O)N1CCN(CC(=O)Nc2nnc(C(F)(F)F)s2)CC1	4	-13	0	264	.
CCOC(=O)Nc1ccc2c(c1)N(C(=O)CN)c1ccccc1CC2	-4	5	-1	354	.
O=C(CN1CCN(c2ccccc2F)CC1)Nc1nnc(C(F)(F)F)s1	+	-188	0	453	0
O=C(Nc1ccc2c(c1)OCO2)C1CCN(C(=O)c2ccc(Br)cc2)CC1	-10	-5	0	370	.
CCCNC(=O)COC(=O)CCC(=O)c1cccs1	422*	3	0	166	0
O=C(O)C1CCCN1C(=O)c1cncc(Br)c1 (centres undefined)	+	-5	.	.	1
CCOC(=O)C1CCN(C(=O)COc2ccc(S(=O)(=O)N3CCCC3)cc2C)CC1	313	-13	0	147	.
CCCCN(C)C(=O)CCC(=O)Nc1ccc2nc(N3CCN(C)CC3)cc(C)c2c1	449*	16	0	61	0
